# Sampled rows, rich in hits. Any-hit rate of the full collection: about 1.6%.
# NR2E3 ag-1: inhibitors of NR2E3-RetCOR corepressor binding, primary screen, NR2E3 agonist project, biochemical, TR-FRET, GST-NR2E3, biotin-RetCOR | inhibition of corepressor binding, % at 4.78 µM | Photoreceptor-specific nuclear receptor (Homo sapiens), Q9Y5X4 | AID 2300, 2010 | 1536-well | 0.12% of 320,000 active;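 active means percent inhibition above the cutoff of mean plus 3 SD of all tested compounds, set per screening campaign, cut at about 20% in these data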;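 further: 0% = DMSO wells and 100% = biotin wells as full block of FRET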
#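 Material – GST-tagged NR2E3 plus biotinylated RetCOR corepressor · Quantity – NR2E3 fusion 1.35 nM · Times – 5 h incubation at 4 °C · Medium – pH 7.5 Tris-based buffer · Technique – TR-FRET, Eu(K)-anti-GST donor, streptavidin-D2 acceptor, ex 340, em 617/671 nm · Benchmarks – high control biotin, low control 0.6% DMSO · Format – 1536-well plates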
# NR1D1 modulator: modulators of Rev-erb alpha DNA binding, primary screen, biochemical, FITC-DNA, fluorescence polarization, uHTS; Nuclear receptor subfamily 1 group D member 1 (Homo sapiens), P20393; 0.79% of 370,000 active; activity, % at 10 µM; Rev-erbα–FITC-DNA binding, 90 min;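 active means activity above about 14%, limit read from the data; passing the limit was not always enough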;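 further: 0% = DMSO wells with 35 nM protein and 100% = DMSO wells with 750 nM protein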
# Target sequence (P20393 whole entry, looked up): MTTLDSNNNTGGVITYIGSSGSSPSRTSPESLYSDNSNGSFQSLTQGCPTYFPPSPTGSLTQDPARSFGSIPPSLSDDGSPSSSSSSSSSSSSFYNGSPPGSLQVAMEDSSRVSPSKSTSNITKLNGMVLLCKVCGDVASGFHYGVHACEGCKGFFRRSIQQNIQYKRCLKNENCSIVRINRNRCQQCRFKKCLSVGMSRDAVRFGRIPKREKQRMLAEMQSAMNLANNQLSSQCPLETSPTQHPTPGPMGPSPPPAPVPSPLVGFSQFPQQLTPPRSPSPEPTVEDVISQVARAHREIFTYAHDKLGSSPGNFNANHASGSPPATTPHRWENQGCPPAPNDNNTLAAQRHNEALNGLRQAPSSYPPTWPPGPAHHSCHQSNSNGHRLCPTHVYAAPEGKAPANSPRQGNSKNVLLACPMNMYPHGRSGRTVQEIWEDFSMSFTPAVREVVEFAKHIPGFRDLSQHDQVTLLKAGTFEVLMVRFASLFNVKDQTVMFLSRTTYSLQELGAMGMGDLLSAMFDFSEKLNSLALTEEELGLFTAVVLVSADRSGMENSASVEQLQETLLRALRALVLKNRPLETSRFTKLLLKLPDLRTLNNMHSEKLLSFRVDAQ
# PG9 Ab binder: binders of HIV-1 gp120 antibody PG9, primary screen, biochemical, TR-FRET; HIV-1 gp120 / PG9 antibody interaction; TR-FRET gp120-PG9 antibody binding; inhibition, % at 6.7 µM; 0.43% of 360,000 active; AID 624416, 2012; in the data active means inhibition above about 8.5%
# NR2E3 ag-2: NR2E3 agonists in two-hybrid cells, primary screen, cell-based, luminescence, CHO-S, Gal4-NCOR/VP16-NR2E3 | Photoreceptor-specific nuclear receptor (Homo sapiens), Q9Y5X4 | luciferase | inhibition of corepressor binding, % at 3.98 µM | 0.35% of 360,000 active;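 active means inhibition above the mean of all tested compounds plus 3 SD, cut at about 70% in these data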;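 further: 0% = DMSO with NR2E3 transfected cells and 100% = cells lacking NR2E3 construct; higher means lower luciferase signal from less NR2E3 corepressor binding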
# VLA-4 inh: inhibition in human VLA-4 binding assay, primary screen, VLA-4 allosteric modulator project, MLPCN library, flow cytometry, VLA-4 expressing cells; ligand binding flow cytometry; inhibition, % (about 7 µM as worked out from the volumes in the protocol); 0.2% of 330,000 active; AID 2557, 2010; in the data active means inhibition above about 50%
# PG9 binder conf: binders of anti-gp120 antibody PG9, confirmation, biochemical, TR-FRET; shares compounds with PG9 Ab binder; TR-FRET PG9 antibody binding; inhibition, % at 6.7 µM; 90% of 1,500 active; in the data active means inhibition above about 9%
# PGV04 Ab binding: binders of control antibody PGV04, counter-screen for PG9 antibody binder project, biochemical, TR-FRET, distinct HIV envelope site | shares compounds with PG9 Ab binder | TR-FRET PGV04 antibody-gp120 binding | inhibition, % at 6.7 µM | 95% of 1,500 active | AID 651604, 2012; in the data active means inhibition above about 9.5%
# PG9 binder DR: small-molecule binders of antibody PG9, dose response, biochemical, TR-FRET, HIV-1 gp120 antibody; shares compounds with PG9 Ab binder; TR-FRET PG9 antibody-gp120 binding inhibition; IC50, µM; 95 tested, under 10 active; AID 651848, 2012; in the data active means IC50 below about 10 µM
# PGV04 DR counter: binders of control antibody PGV04, dose response, counter-screen for PG9 antibody binder project, biochemical, TR-FRET, distinct HIV envelope site; shares compounds with PG9 Ab binder; TR-FRET binding to control antibody PGV04; IC50, µM; 20% of 95 active; AID 651937, 2012
# PG126 binding DR: binders of control antibody PG126, dose response, counter-screen for PG9 antibody binder project, biochemical, TR-FRET, distinct HIV envelope site; IC50, µM; 20% of 95 active; TR-FRET binding to antibody PG126, counterscreen; AID 651939, 2012; shares compounds with PG9 Ab binder
# Active calls of the source: *; i = inactive; . = not tested or not shown. Unless noted, no stated cut-off is given here; in the data, active means IC50 below about 9 µM; inactive means the rest.
SMILES,NR2E3 ag-1,NR1D1 modulator,PG9 Ab binder,NR2E3 ag-2,VLA-4 inh,PG9 binder conf,PGV04 Ab binding,others
CCS(=O)(=O)N1CCC(C(=O)NCc2ccccn2)CC1,1.4,0.2,-1.4,-1.4,-12.2,.,.,
C=CCOc1cccc(C2/C(=C(\O)c3ccc4c(c3)OCCO4)C(=O)C(=O)N2CCN2CCOCC2)c1 (stereo not drawn),11.6,-6.6,9.3*,13.5,13.9,16.2*,20.8*,
C=CCNC(=O)Cc1c(OC)ccc2cc(Br)ccc12,6.3,5.1,8.4,22.6,13.3,.,.,
COC(=O)c1cc2sc(Cl)cc2n1CC(=O)NCCC(C)C,-1.4,14.3,10.7*,-9.0,4.5,20.3*,23.9*,
COc1ccccc1OCC(=O)Nc1cccc(-c2nnc(-c3ccco3)o2)c1,3.0,6.4,-0.5,-57.0,-7.5,.,.,
COc1ccc(-c2nc3c(C)cc(Br)cn3c2CC(C)(C)C)cc1OC,.,-2.8,22.2*,4.4,.,25.3*,39.6*,
COCCCNC(=O)CN(CCc1ccccc1)S(=O)(=O)c1ccc(OC)cc1,1.9,1.4,1.0,7.5,8.8,.,.,
COc1cccc(C2/C(=C(\O)c3ccc4c(c3)OCCO4)C(=O)C(=O)N2CC2CCCO2)c1 (stereo not drawn),.,0.6,9.2*,-3.4,i,16.0*,20.1*,
COC(=O)c1cc(-c2ccc(Br)cc2)c2c(=O)[nH]c(=O)n(C)c2n1,2.7,8.6,20.0*,6.6,-11.3,29.3*,16.4*,PG9 binder DR=>67;PGV04 DR counter=i;PG126 binding DR=i
C1=Cc2cccc(OCC3CNCCO3)c2C1 (stereo not drawn),.,1.0,.,.,.,.,.,
COc1cccc(CNS(=O)(=O)c2ccc3c(c2)CCN3C(=O)C2CC2)c1,-1.2,-5.6,1.6,-2.9,-11.2,.,.,
COc1ccc(C(=O)COC(=O)c2ccc(N(C)C)cc2)cc1,9.0,6.3,14.9*,17.0,-3.2,23.3*,26.0*,
O=C(c1cc([N+](=O)[O-])ccc1N1CCOCC1)N1CCN(c2ccc([N+](=O)[O-])cc2)CC1,1.0,3.2,18.0*,15.9,31.6,7.1,7.1,PG9 binder DR=>67;PGV04 DR counter=>67;PG126 binding DR=>67
COc1ccc(/C=C2\SC(=Nc3ccccc3)NC2=O)cc1,.,.,.,.,8.4,.,.,
O=C(NCc1cccnc1)c1ccc(Cn2c(=S)[nH]c3ccc(Br)cc3c2=O)cc1,3.0,8.9,10.3*,3.8,15.0,12.5*,13.0*,
C[C@@H](O)[C@H]1C(=O)N2C(C(=O)O)=C(SC3Cn4cnc[n+]4C3)[C@H](C)[C@H]12 (stereo partly drawn),.,-3.1,.,.,.,.,.,
Cc1ccccc1N1CCN(S(=O)(=O)c2ccc3c(c2)oc(=O)n3C)CC1,.,-1.9,.,.,.,.,.,
O=C(NC1CCCCN(Cc2cccc(Cl)c2)C1=O)c1cccc(C(F)(F)F)c1 (stereo not drawn),.,4.1,.,.,.,.,.,
O=C(NCCOc1ccccc1F)c1cccc(S(=O)(=O)N2CCN(c3ccccc3)CC2)c1,-0.1,-4.2,-1.8,30.1,-11.2,.,.,
COC(=O)C1=C(C)N(C)C(=NCc2ccc(OC)cc2)NC1c1ccc(C(F)(F)F)cc1 (stereo not drawn),.,7.0,2.2,.,.,.,.,
COc1ccc(C(=O)Nc2ccc(Cl)cc2C(=O)NCc2ccco2)cc1,1.0,16.6,11.4*,-23.6,12.6,-2.5,16.8*,
CCOc1cccc2cc(C(=O)NC(C)c3ccccc3)c(=N)oc12 (stereo not drawn),0.8,1.4,9.0*,-11.4,9.7,9.2*,15.1*,
Nc1nc2c(-c3ccc(Br)cc3)nnn2c2ccccc12,1.8,5.2,10.9*,-154.2,3.0,12.7*,29.6*,
COc1ccc2c(c1)C(C)CC(C)(C)N2C(=O)CSc1ncn[nH]1 (stereo not drawn),3.7,-7.2,15.7*,-23.5,-8.1,10.9*,15.1*,
CCCCCCCn1c(=O)c(C(=O)OC)c(N)c2ccccc21,2.8,6.0,-1.4,43.4,-3.6,.,.,
SMILES,NR2E3 ag-1,NR1D1 modulator,PG9 Ab binder,NR2E3 ag-2,VLA-4 inh,PG9 binder conf,PGV04 Ab binding,others
CCn1c(=O)cc(OCC(=O)Nc2nc(C)cs2)c2ccccc21,6.0,21.5,13.2*,-14.8,24.1,30.4*,48.6*,
CCOc1ccc(NC(=O)COc2ccc(C(=O)NCc3cccnc3)cc2OC)cc1,-1.9,-4.7,-1.8,8.9,6.3,.,.,
Cc1ccc(OCc2ccc(C(=O)Nc3nccs3)o2)cc1,-3.3,0.5,13.5*,-93.8,13.8,14.6*,21.1*,
O=C1C(=O)N(CCCN2CCOCC2)C(c2ccc(Cl)cc2)/C1=C(\O)c1ccc2c(c1)OCCO2 (stereo not drawn),2.0,0.2,10.0*,0.3,-4.1,22.7*,26.7*,
N#CC1=C(N)Oc2cc3ccccc3cc2C1c1cccs1 (stereo not drawn),4.0,0.3,-2.1,-59.4,4.3,.,.,
O=C(NC1CCCCN(Cc2cccc(C(F)(F)F)c2)C1=O)c1ccc(F)c(F)c1 (stereo not drawn),.,4.6,.,.,.,.,.,
Cc1nn(-c2ccccc2)c2sc(C(=O)NC3CCCCCCC3)cc12,.,-4.0,.,.,.,.,.,
O=C(NCc1ccccn1)C1CCC(CNS(=O)(=O)c2cccc3nsnc23)CC1 (stereo not drawn),-2.7,1.3,0.6,-8.3,9.5,.,.,
CC(=O)c1ccc(N2CCN(S(=O)(=O)c3cccc(S(=O)(=O)N4CCOCC4)c3)CC2)cc1,3.0,14.1,16.2*,-1.8,2.8,18.0*,27.2*,
O=C(CCNc1n[nH]c(=O)[nH]c1=O)N/N=C/c1ccc(C(F)(F)F)cc1,-3.5,-0.3,0.3,-9.7,-2.2,.,.,
COC(=O)c1cc(-c2ccc(OC)c(OC)c2)c2c(=O)[nH]c(=O)n(C)c2n1,4.5,7.4,21.1*,9.6,-7.1,21.3*,28.8*,
COc1ccc2cc(Br)ccc2c1CC(=O)NC(C)C,6.1,-4.5,10.8*,9.6,0.2,12.2*,16.0*,
Cc1ccccc1NC(=O)Nc1nc2ccc(S(C)(=O)=O)cc2s1,3.6,6.2,10.9*,-50.4,9.4,11.7*,27.6*,

# High-throughput results as filed in PubChem BioAssay.
